A selection: hits, their analogues and other compounds. The true share with any hit is near 2.6%.
VLA-4 inh: inhibition in a human VLA-4 binding assay | P13612 | VLA-4 expressing cells, ligand binding flow cytometry | inhibition, % (about 7 µM as worked out from the volumes in the protocol) | actives 0.2% (n = 330,000); in the data active = inhibition above about 50%
TAAR1 agonist: agonists of human TAAR1; Q96RJ0; CHO RD-HGA16 TAAR1, Fluo-8 calcium fluorescence; vehicle wells 0%, saturating PEA agonist 100%; activation, % at 3 µM; actives 0.99% (n = 360,000); AID 624467;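 active = activation above the mean activation of all test compounds in the run plus 3 SD, cut at about 38% in these data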
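System: CHO-derived RD-HGA16 cells with stable Gα16 and human TAAR1 / Times: 17-24 h plating, Fluo-8 75 min 37 °C, 30 min RT / Technique: calcium-sensitive Fluo-8 signal, excitation 470-495, emission 515-575 nm / Measure: % activation relative to PEA EC100 response / Benchmarks: DMSO and PEA EC100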
TAAR1 antagonist: antagonists of human TAAR1; AID 624466; CHO RD-HGA16 TAAR1, Fluo-8 calcium fluorescence, antagonist; actives 1.5% (n = 360,000); Q96RJ0; inhibition, % at 3 µM;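 active = inhibition above a per-plate cutoff, the mean inhibition of test compounds on that plate plus 3 SD, cut at about 49% in these data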
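Test system – hTAAR1-expressing CHO RD-HGA16 cells, Gα16-coupled · Reagent – β-PEA at EC80 concentration, post-compound challenge · Compound dosing – 3 µM, single point · Timing – 140 s kinetic read after compound, 140 s after agonist · Detection – Fluo-8 intracellular calcium dye fluorescence, real-time kinetic reads · Control set – DMSO and EC80 PEA controls · Repeats – n of 1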
Platelet DG rel: modulates dense granule release in human platelets; AID 1663; inhibition, %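 (compounds screened at 7.5 µM in platelet-rich plasma)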; actives 0.22% (n = 300,000); human platelet-rich plasma, SFLLRN dense granule ATP release, luminescence;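 active = mean replicate score, as percent of positive control, at or above 50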
Rce1 inh: inhibitors of yeast Ras-converting enzyme; Q03530; yeast membranes, quenched prenylated peptide cleavage fluorescence; calls only; actives 0.27% (n = 290,000);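 active = fall in fluorescence gain of 50% or more versus controls, with final raw signal at or below 3038400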
nonsel antag count: nonselective antagonism, TAAR1 counter-screen; shares compounds with TAAR1 antagonist; counterscreen cell line, calcium fluorescence, antagonist mode; inhibition, % at 3 µM; actives 77% (n = 2,400); AID 651780; in the data active = inhibition above about 22%;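 also: CHO-Ga16 host cells stimulated with ATP at an EC80 level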
TAAR1 antag conf: human TAAR1 antagonism, confirmed; shares compounds with TAAR1 antagonist; TAAR1-expressing cells, fluorescence antagonist read-out; inhibition, % at 3 µM; actives 40% (n = 2,400); AID 651785; in the data active = inhibition above about 49%;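 also: CHO-Ga16 host cells challenged with agonist PEA near its EC80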
Ga16 ag counter: nonselective Ga16 agonist in TAAR1 antagonist counter-screen. shares compounds with TAAR1 antagonist. Ga16-expressing cells, calcium fluorescence, agonist counterscreen. activation, % at 3 µM. actives 18% (n = 2,400). AID 651953; in the data active = activation above about 12%
TAAR1 ag count: activates human TAAR1 in antagonist counter-screen. shares compounds with TAAR1 antagonist. hTAAR1 cell line, fluorescence activation, agonist mode. activation, % at 3 µM. actives 2% (n = 2,400); in the data active = activation above about 37%;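 also: CHO cells stably expressing TAAR1 with calcium dye readout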
Hits are given with their value; – = inactive; · = not tested or not shown.

SMILES | VLA-4 inh | TAAR1 agonist | TAAR1 antagonist | Platelet DG rel | Rce1 inh | nonsel antag count | TAAR1 antag conf | Ga16 ag counter | TAAR1 ag count
O=C(CSc1ccccc1C(=O)NCc1ccccc1)NC1CCCCCCC1 | – | – | 54 | – | – | – | – | – | –
COc1cc(/C=C2/SC(=S)N(CCC(=O)Nc3cccnc3)C2=O)cc(OC)c1OC | · | – | 60 | · | · | 30 | 51 | – | –
CC(C)OC(=O)c1ccc(NC(=O)c2cncc(Br)c2)cc1 | – | – | 65 | – | – | 27 | – | 16 | –
CC(C)(C)OC(=O)C[C@H]1C/C=C\C[C@@H](CC(=O)N[C@H](CO)Cc2ccccc2)C(=O)NC[C@H](c2ccccc2)OC1=O | – | – | – | · | · | · | · | · | ·
COc1ccc(-c2nc(CS(=O)(=O)CC(=O)NCc3ccccc3OC)c(C)o2)cc1 | – | – | – | – | – | · | · | · | ·
CS(=O)(=O)N1CCC(C(=O)Nc2ccc(Cl)cc2Cl)CC1 | · | – | – | · | · | · | · | · | ·
Cc1ccn2c(NCc3ccccc3)c(-c3cccc(SC4CCCCC4)c3)nc2c1 | – | – | – | · | · | · | · | · | ·
C=CCN(C(=O)C1CC(=O)N(C2CCCC2)C1)c1nc(-c2ccc(S(C)(=O)=O)cc2)cs1 (stereo not drawn) | – | – | 78 | · | · | 38 | 65 | 18 | –
COc1ccccc1N=c1oc2cc(O)ccc2cc1C(=O)NCC1CCCO1 (stereo not drawn) | – | – | – | – | – | · | · | · | ·
COc1ccc(CNC(=O)COc2cc3c(c4oc(=O)cc(C)c24)CCC(C)(C)O3)cc1 | – | – | 62 | – | – | 29 | – | – | –
CCCC(=O)N1CCC1(C)C(=O)NS(=O)(=O)c1cccc(Cl)c1 (stereo not drawn) | · | – | – | · | · | · | · | · | ·
COc1ccc(OC)c(-c2nn(-c3ccccc3)cc2C(=O)N2CCc3ccccc3C2)c1 | – | – | – | · | · | · | · | · | ·
NS(=O)(=O)c1cccc(NC(=O)CSc2nnc3n2CCCCC3)c1 | – | – | – | · | · | · | · | · | ·
CCO[C@@H]1OC(C(=O)N2CCN(Cc3ccc4c(c3)OCO4)CC2)=C[C@H](C2CCCCC2)[C@H]1CCCO | – | – | 67 | – | – | 29 | – | – | –
COc1cc(C(=O)N/N=C/c2ccc(OC(=O)c3ccccc3Cl)cc2)ccc1O | – | – | 80.3 | – | – | 29.8 | 58.2 | – | –
COC(=O)c1ccc(/C=N/NC(=O)c2ccccc2Cl)cc1 | – | – | – | – | – | · | · | · | ·
Cc1cc(F)ccc1S(=O)(=O)N1CCCOC1CNC(=O)C(=O)NCCc1ccccc1 (stereo not drawn) | – | – | – | – | – | · | · | · | ·
CC(C(=O)OCC(=O)N1CCN(c2ccccc2)CC1)N1C(=O)c2ccccc2C1=O (stereo not drawn) | – | – | – | · | · | · | · | · | ·
COC(=O)[C@]12CCCCC=C1N(Cc1ccc3c(c1)OCO3)C(=O)[C@H](CC(=O)N1CCN(C(=O)C3CC3)CC1)C2 | · | – | – | · | · | · | · | · | ·
CCOC(=O)c1ccccc1OCc1cc(/C=N/NC(=O)c2ccncc2)ccc1OC | – | – | 77.1 | – | – | 36.3 | 54.4 | – | –
CC(C)(Cc1ccc(O)cc1)NC(=O)CC(=O)N/N=C/c1ccc(Cl)cc1 | – | – | 74 | – | · | – | 80 | – | 43
Cc1ccc(C)c(OCC(=O)N2CCc3ccccc3C2)c1 | – | – | – | – | – | · | · | · | ·
NC(=O)c1nsc(C(=O)N(c2ccc(F)cc2)C(C(=O)NCC2CCCO2)c2ccc3ncccc3c2)c1N (stereo not drawn) | – | – | 49 | – | – | 25 | – | – | –
COc1ccccc1NC(=O)NC1(C(=O)N2CCN(C)CC2)CCCCC1 | – | – | – | – | – | · | · | · | ·
O=C(Nc1ccc(-c2cn3ccsc3n2)cc1)c1ccc(F)c(S(=O)(=O)N2CCOCC2)c1 | – | – | 91.1 | – | – | 39.0 | 74.9 | 11.6 | –
SMILES | VLA-4 inh | TAAR1 agonist | TAAR1 antagonist | Platelet DG rel | Rce1 inh | nonsel antag count | TAAR1 antag conf | Ga16 ag counter | TAAR1 ag count
COc1ccc(CNC(=O)c2cc(C3CC3)nc3c2cnn3C(C)C)cc1 | – | – | 50 | · | · | – | – | – | –
Cc1ccc(CN2CCN(Cc3ccc(OC(C)C)cc3)CC2CCO)o1 (stereo not drawn) | – | – | – | – | – | · | · | · | ·
Cc1c([N+](=O)[O-])cc(C(=O)Nc2ccc(Cc3ccncc3)cc2)cc1[N+](=O)[O-] | – | – | 88.3 | – | – | 31.3 | 90.6 | – | –
CCO[C@@H]1OC(C(=O)Nc2ccccc2)=C[C@H](c2ccc3c(c2)OCO3)[C@H]1CCCO | – | – | 49 | – | – | – | – | – | –
Cc1ccc(NC(=O)[C@H](C)NC(=O)C2CCN(C(=O)[C@H](CC(C)C)NC(=O)OC(C)(C)C)CC2)cc1 | – | – | – | – | – | · | · | · | ·
Cc1ccc(C(=O)Nc2ccc(S(=O)(=O)NCc3ccco3)cc2)cc1 | – | – | – | – | – | · | · | · | ·
CCN(CC)S(=O)(=O)c1ccc(/C=C/C(=O)Nc2cccc(F)c2)cc1 | – | – | 58 | – | – | 39 | 62 | – | –
COc1cc(/C=N/NC(=O)c2cccc(NC(=O)c3ccccc3)c2)ccc1O | – | – | 65 | – | – | 31 | 57 | – | –
COc1ccc(CN2C(=O)c3ccccc3C2=O)cc1C(=O)N(C)CC(=O)Nc1ccc(C)cc1 | · | – | – | · | · | · | · | · | ·
COc1ccc2cc(C(c3nnnn3C(C)(C)C)N3CCc4ccccc4C3)c(=O)[nH]c2c1 (stereo not drawn) | – | · | · | · | · | · | · | · | ·
O=C(OC1CCOC1=O)c1cc(-c2ccc(Br)cc2)nc2ccccc12 (stereo not drawn) | – | – | – | – | – | · | · | · | ·
CC(=O)Nc1cnc(/C=C\CCCO)cn1 | · | – | – | · | · | · | · | · | ·
COc1ccc(N2CCN(C(=O)c3cc4c(s3)-c3ccccc3S(=O)(=O)C4)CC2)cc1 | – | – | 52 | – | – | 30 | – | – | –
CSc1ncccc1C(=O)OCC(=O)N1CCCC1 | – | – | 101 | · | · | – | – | – | –
Cc1c(-c2nc(-c3ccc(C(C)(C)C)cc3)no2)n(C)oc1=O | – | – | – | – | – | · | · | · | ·
CC1=C(C(=O)N(C(C)C)C(C)C)CC(CC(=O)NCc2cccc3ccccc23)C(=O)N1Cc1ccc(F)cc1 (stereo not drawn) | · | – | – | · | · | · | · | · | ·
COc1cc(/C=N\NC(=O)c2ccc(-c3ccccc3)cc2)cc(OC)c1O | – | – | – | – | – | · | · | · | ·
COc1cccc(C(=O)Nc2ccc(C(=O)c3ccccc3)cc2)c1 | – | – | 67 | – | – | 32 | – | – | –
Cc1ccc(S(=O)(=O)N(CC(=O)Nc2cc(C)ccc2C)C(=O)N2CCN(C)CC2)cc1 | – | – | – | – | – | · | · | · | ·
O=C(Cc1cccs1)NCc1ccc2c(c1)OCO2 | – | – | – | – | – | · | · | · | ·
COc1cccc(CN(C)C(=O)C(CCSC)NS(=O)(=O)c2ccc3c(c2)OCCO3)c1OC (stereo not drawn) | – | – | 75 | – | – | 38 | 63 | 12 | –

Screens deposited in PubChem BioAssay by several laboratories.
